# Test results reported in PubChem BioAssay AID2608 (Broad Institute, 2010).
# Test system: BJeLR fibroblasts viability, alamar blue fluorescence, 48 h
# Experiment: cytotoxicity toward RAS-transformed BJeLR fibroblasts, dose response, cell-based, alamar blue fluorescence, 48 h, powder samples (AID 2608)
# Summary of the method: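 Material: BJ fibroblasts transformed with hTERT, SV40 LT/ST and HRASV12 | Amount: 1000 cells/well | Medium: DMEM/M199 growth medium supplemented with FBS | Dosing: 2-fold compound dilution series, 0.01–5.33 µg/mL final | Incubation: 48 h exposure, 37 °C, 5% CO2, ~16 h alamar blue | Signal: Alamar blue fluorescence, excitation 544 nm, emission 590 nm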
row,SMILES,EC50
1,COc1ccc(C(C(=O)NC2CCCCC2)N(C(=O)CCl)c2ccc(C)cc2)cc1 (centres undefined),161 nM
2,Cc1ccc(C2CC(c3cccs3)=NN2C(=O)CCl)cc1 (centres undefined),776 nM
3,CCCCCCCN(C(=O)CCl)c1cccc(C)c1,119 nM
4,O=C(CCl)N=c1sccn1Cc1ccccc1Cl,149 nM
5,COc1ccc(CN(CCC(c2ccccc2)c2ccc(OC(C)C)cc2)C(=O)CCl)cc1OC (centres undefined),642 nM
6,COc1ccc(N(C(=O)CCl)C(C(=O)NCCc2ccccc2)c2cccs2)cc1 (centres undefined),217 nM
7,COc1ccc(N(C(=O)CCl)C(C(=O)NCCc2ccccc2)c2cccs2)cc1Cl (centres undefined),26 nM
8,COc1ccc(C(C(=O)NC2CCCCC2)N(C(=O)CCl)c2cccc(Cl)c2)cc1 (centres undefined),171 nM
9,COc1cccc(N(C(=O)CCl)C(C(=O)NCCc2ccccc2)c2cccs2)c1 (centres undefined),168 nM
10,COC(=O)[C@@H]1Cc2c([nH]c3ccccc23)C(C)(C)N1C(=O)CCl,475 nM
11,C=CCOc1ccccc1CN(C(=O)CCl)c1ccc2c(c1)OCO2,855 nM
12,Cc1ccc(N(C(=O)CCl)C(C(=O)NC2CCCCC2)c2cccnc2)cc1C (centres undefined),160 nM
13,Nc1nc(CCl)nc(Nc2ccc3ccccc3c2)n1,85 nM
14,CCOc1ccc(Nc2nc(N)nc(CCl)n2)cc1,226 nM
